Measurements: ChEMBL document CHEMBL1155315, “Towards to hENT1-nucleoside transporter selective imaging agents. Synthesis and in vitro evaluation of the radiolabeled SAENTA analogues” (Bioorg Med Chem Lett, 2009)

Assays:
[1] = target: T1, Equilibrative nucleoside transporter 1 (Homo sapiens) (UniProt Q99808); experiment: (§1) Binding affinity to human ENT1 in HL60 cells by flow cytometry; type: cell-based; conditions: HL-60
T1 sequence (whole entry): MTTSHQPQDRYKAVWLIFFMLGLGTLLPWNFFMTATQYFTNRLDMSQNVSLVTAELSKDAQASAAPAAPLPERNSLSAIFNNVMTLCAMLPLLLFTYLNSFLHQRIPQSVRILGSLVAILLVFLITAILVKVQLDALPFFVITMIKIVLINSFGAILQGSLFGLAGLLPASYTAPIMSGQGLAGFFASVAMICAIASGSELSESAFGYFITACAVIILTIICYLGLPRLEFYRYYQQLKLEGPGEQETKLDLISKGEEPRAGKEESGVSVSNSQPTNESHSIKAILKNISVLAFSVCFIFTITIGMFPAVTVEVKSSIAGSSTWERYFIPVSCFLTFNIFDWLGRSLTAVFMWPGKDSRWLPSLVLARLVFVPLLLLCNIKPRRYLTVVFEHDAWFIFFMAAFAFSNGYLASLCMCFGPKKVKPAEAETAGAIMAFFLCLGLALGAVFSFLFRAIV
Procedure, shortened: (§2)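 Apparent KD and Bmax of SAENTA-fluorescein on each cell line, from flow-cytometric binding over a range of SAENTA-fluorescein concentrations. Specific binding is total minus nonspecific fluorescence, with nonspecific fluorescence measured in the presence of 7.2 μM NBMPR. Saturation parameters come from curve fitting; Bmax is given as mean fluorescence units per 10^4 cells.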

[2] = target: T2, Equilibrative nucleoside transporter 1 (Homo sapiens, UniProt Q99808); experiment: as §1; type: cell-based, HL-60; procedure, shortened: as §2
T2 sequence (Q99808 whole entry): T1 sequence (whole entry)

[3] = target: T1, Equilibrative nucleoside transporter 1 (Homo sapiens); experiment: (§3) Binding affinity to human ENT1 in Capan1 cells by flow cytometry; type: cell-based; conditions: CAPAN-1; procedure, shortened: as §2
[4] = target: T2, Equilibrative nucleoside transporter 1; experiment: as §3; type: cell-based, CAPAN-1; procedure, shortened: as §2
[5] = target: T1, Equilibrative nucleoside transporter 1 (Homo sapiens); experiment: (§4) Binding affinity to human ENT1 in panc1 cells by flow cytometry; type: cell-based; procedure, shortened: as §2
[6] = target: T2, Equilibrative nucleoside transporter 1; experiment: as §4; type: cell-based; procedure, shortened: as §2
[7] = target: T1, Equilibrative nucleoside transporter 1 (Homo sapiens); experiment: (§5) Binding affinity to human ENT1 in MIA-PaCa2 cells by flow cytometry; type: cell-based; procedure, shortened: as §2
[8] = target: T2, Equilibrative nucleoside transporter 1; experiment: as §5; type: cell-based; procedure, shortened: as §2
[9] = target: T1, Equilibrative nucleoside transporter 1 (Homo sapiens); experiment: (§6) Binding affinity to human ENT1 in BX-PC3 cells by flow cytometry; type: cell-based; conditions: BXPC-3; procedure, shortened: as §2
[10] = target: T2, Equilibrative nucleoside transporter 1; experiment: as §6; type: cell-based, BXPC-3; procedure, shortened: as §2
[11] = target: T1, Equilibrative nucleoside transporter 1 (Homo sapiens); experiment: (§7) Binding affinity to human ENT1 in SK-PC1 cells by flow cytometry; type: cell-based; procedure, shortened: as §2
[12] = target: T2, Equilibrative nucleoside transporter 1; experiment: as §7; type: cell-based; procedure, shortened: as §2
[13] = target: T2, Equilibrative nucleoside transporter 1; experiment: Displacement of SAENTA-fluorescein from human ENT1 in HL60 cells by flow cytometry; type: cell-based, HL-60
Procedure, shortened: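 HL60 cells were preincubated with the inhibitor, then exposed to 50 nM SAENTA-fluorescein and analysed by flow cytometry (example inhibitor levels 5, 25 and 50 nM). IC50 is the concentration inhibiting 50% of SAENTA-fluorescein binding, from nonlinear regression of inhibitor concentration–fluorescence curves. Ki = IC50/(1+[S]/KD), using the SAENTA-fluorescein concentration and KD.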

Compound: O=C(CCCCCNC(=O)c1ccc2c(c1)C(=O)OC21c2ccc(O)cc2Oc2cc(O)ccc21)NCCSC[C@H]1O[C@@H](n2cnc3c(NCc4ccc([N+](=O)[O-])cc4)ncnc32)[C@H](O)[C@@H]1O
- Bmax [1]: 21.1 MFU
- Kd [2]: 260 pM
- Bmax [3]: 9.5 MFU
- Kd [4]: 320 pM
- Bmax [5]: 49.8 MFU
- Kd [6]: 3800 pM
- Bmax [7]: 30.7 MFU
- Kd [8]: 910 pM
- Bmax [9]: 6.7 MFU
- Kd [10]: 360 pM
- Bmax [11]: 2.6 MFU
- Kd [12]: 400 pM

Compound: O=C(CCCCCNC(=O)c1ccc(F)cc1)NCCSC[C@H]1O[C@@H](n2cnc3c(NCc4ccc([N+](=O)[O-])cc4)ncnc32)[C@H](O)[C@@H]1O
- IC50 [13]: 5100 pM
- Ki [13]: 64 pM

Compound: O=C(CCCCCNC(=O)c1cccc(I)c1)NCCSC[C@H]1O[C@@H](n2cnc3c(NCc4ccc([N+](=O)[O-])cc4)ncnc32)[C@H](O)[C@@H]1O
- IC50 [13]: 1400 pM
- Ki [13]: 18 pM
